Measured values of several laboratories.
Compare with care: the assays were run in different laboratories.
MET: Hepatocyte growth factor receptor (MET, Homo sapiens, UniProt P08581)
MET Y1235D: Hepatocyte growth factor receptor (MET, Homo sapiens, UniProt P08581, Y1235D)

| SMILES | target | assay | conditions | endpoint | value |
| --- | --- | --- | --- | --- | --- |
| N#Cc1ccc(NC(=O)Nc2ccccc2)cc1 | MET | cell-free assay, competition with immobilised ligand | 25 µM | remaining binding | 100% |
| CN1CCN(C(=O)c2ccc(NC(=O)Nc3ccc(N(C)c4ccnc(Nc5ccc(CS(C)(=O)=O)cc5)n4)cc3)cc2)CC1 | MET Y1235D | binding | 1 µM | remaining binding | 4.4% |
| C1=C/COCc2cc(ccc2OCCN2CCCC2)Nc2nccc(n2)-c2cccc(c2)COC/1 | MET Y1235D | binding | 0.1 µM | remaining binding | 100% |
| CCCCC(=O)Nc1ccc(-c2ccc3ncn(CCC)c(=O)c3c2)cn1 | MET | binding, competition with immobilised ligand | 0.5 µM | remaining binding | 96% |
| CC#CC(=O)N1CCC[C@H]1c1nc(-c2ccc(C(=O)Nc3ccccn3)cc2)c2c(N)nccn12 | MET | enzyme activity, inhibitor | 1 µM | inhibition | 17% |
| C[C@H]1CC[C@H](n2c3cnccc3c3cnc(Nc4ccc5c(n4)CCN(C(=O)CO)C5)nc32)CC1 | MET Y1235D | cell-free assay | 1 µM | remaining signal | 100% |
| C=CC(=O)N1CCC([C@@H]2CCNc3c(C(N)=O)c(-c4ccc(Oc5ccccc5)cc4)nn32)CC1 | MET | cell-free assay | 1 µM | inhibition | 7% |
| COc1ccc2oc(-c3ccc4nc(N)oc4c3)c/c(=N\c3ccccc3NC(=O)CCN)c2c1 | MET | binding | 1 µM | remaining binding | 106% |
| Cc1ccc(NC(=O)c2ccnc(C(F)(F)F)c2)cc1-c1cc(OCCO)nc(N2CCOCC2)c1 | MET | binding | 1 µM | remaining binding | 100% |
| O=C1C=C(Nc2ccc(OCc3cn(Cc4ccccc4)nn3)cc2)C(=O)c2ccccc21 | MET | enzyme activity, inhibitor, radiometric | 10 µM | inhibition | 18% |
| CC(C)S(=O)(=O)c1ccc2nccc(Nc3ccc4sc(C5CCCC5)nc4c3)c2c1 | MET | enzyme activity, inhibitor | 1 µM | activity vs control | 119% |
| Cc1cc(O)c(-c2ccc([C@@H](C)CN(C)C)cc2)c2c1[nH]c(=O)c1sccc12 | MET | cell-free assay, inhibitor | 0.1 µM | inhibition | -0.782% |
| COc1ccc2[nH]c3c4[nH]c5ccc(OC)cc5c4c4c(c3c2c1)C(=O)NC4=O | Hepatocyte growth factor receptor (MET, Homo sapiens, UniProt P08581, M1250T) | binding | 1 µM | remaining binding | 88% |
| C#Cc1cnc(Nc2ccnc(CO)c2)nc1Nc1ccccc1S(C)(=O)=NC#N (centres unmarked) | MET | cell-free assay | 1 µM | remaining signal | 83% |
